Assay results taken from ChEMBL document CHEMBL1177643, “Synthesis, DNA-binding ability and anticancer activity of benzothiazole/benzoxazole-pyrrolo[2,1-c][1,4]benzodiazepine conjugates” (Bioorg Med Chem, 2010).

How the values were obtained:
SF-268 = assay: Growth inhibition of human SF268 cells after 48 hrs by sulforhodamine B assay; type: functional; settings: SF-268, 48 h
How it was run: (§1)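 Panel of 60 human cancer cell lines; for each compound, dose–response curves per cell line measured at a minimum of five concentrations at 10-fold dilutions. Cells exposed continuously to drug for 48 h, and growth was read out by sulforhodamine B staining.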

SNB-75 = assay: Growth inhibition of human SNB75 cells after 48 hrs by sulforhodamine B assay; type: functional; settings: SNB-75, 48 h; how it was run: as §1
OVCAR-5 = assay: Growth inhibition of human OVCAR5 cells after 48 hrs by sulforhodamine B assay; type: functional; settings: OVCAR-5, 48 h; how it was run: as §1
A-375 [1] = assay: Cell cycle arrest in human A375 cells assessed as accumulation at G0 phase at 2 uM after 24 hrs using propidium iodide staining by flow cytometry; type: functional
How it was run: (§2)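 A375 cells (5×10^5) grown 24 h, then exposed to compound 24 h (DMSO control). Trypsin–EDTA harvest, fixed in ice-cold 70% ethanol at 4 °C 30 min, RNase A 37 °C 30 min, propidium iodide staining. DNA content measured by flow cytometry on 20,000 events, gated as sub-G1/G0, G1, S and G2/M.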

CCRF-CEM = assay: Growth inhibition of human CCRF-CEM cells after 48 hrs by sulforhodamine B assay; type: functional
How it was run: (§3)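 Dose–response in each cell line over at least five concentrations at 10-fold dilutions, with 48 h continuous exposure and sulforhodamine B read-out.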

MOLT-4 = assay: Growth inhibition of human MOLT4 cells after 48 hrs by sulforhodamine B assay; type: functional; settings: MOLT-4, 48 h; how it was run: as §1
A-375 [2] = assay: Cell cycle arrest in human A375 cells assessed as accumulation at G2/M phase at 2 uM after 24 hrs using propidium iodide staining by flow cytometry; type: functional; how it was run: as §2
RXF 393 = assay: Growth inhibition of human RXF393 cells after 48 hrs by sulforhodamine B assay; type: functional; settings: RXF 393, 48 h; how it was run: as §1
UACC-257 = assay: Growth inhibition of human UACC257 cells after 48 hrs by sulforhodamine B assay; type: functional; settings: UACC-257, 48 h; how it was run: as §1
NCI-H460 = assay: Growth inhibition of human NCI-H460 cells after 48 hrs by sulforhodamine B assay; type: functional; settings: NCI-H460, 48 h; how it was run: as §1
SNB-19 = assay: Growth inhibition of human SNB19 cells after 48 hrs by sulforhodamine B assay; type: functional; settings: SNB-19, 48 h; how it was run: as §1
SR = assay: Growth inhibition of human SR cells after 48 hrs by sulforhodamine B assay; type: functional; how it was run: as §1
SF-295 = assay: Growth inhibition of human SF295 cells after 48 hrs by sulforhodamine B assay; type: functional; settings: SF-295, 48 h; how it was run: as §1
A-375 [3] = assay: Cell cycle arrest in human A375 cells assessed as accumulation at G1 phase at 2 uM after 24 hrs using propidium iodide staining by flow cytometry; type: functional; how it was run: as §2
A-375 [4] = assay: Cell cycle arrest in human A375 cells assessed as accumulation at S phase at 2 uM after 24 hrs using propidium iodide staining by flow cytometry; type: functional; how it was run: as §2
A498 = assay: Growth inhibition of human A498 cells after 48 hrs by sulforhodamine B assay; type: functional; settings: A498, 48 h; how it was run: as §3
SW-620 = assay: Growth inhibition of human SW620 cells after 48 hrs by sulforhodamine B assay; type: functional; settings: SW-620, 48 h; how it was run: as §1
HOP-62 = assay: Growth inhibition of human HOP62 cells after 48 hrs by sulforhodamine B assay; type: functional; settings: HOP-62, 48 h; how it was run: as §1
M14 = assay: Growth inhibition of human M14 cells after 48 hrs by sulforhodamine B assay; type: functional; settings: M14, 48 h; how it was run: as §1
A549 = assay: Growth inhibition of human A549 cells after 48 hrs by sulforhodamine B assay; type: functional; settings: A549, 48 h; how it was run: as §3
OVCAR-4 = assay: Growth inhibition of human OVCAR4 cells after 48 hrs by sulforhodamine B assay; type: functional; settings: OVCAR-4, 48 h; how it was run: as §1
KM12 = assay: Growth inhibition of human KM12 cells after 48 hrs by sulforhodamine B assay; type: functional; settings: KM12, 48 h; how it was run: as §1
MCF7 = assay: Growth inhibition of human MCF7 cells after 48 hrs by sulforhodamine B assay; type: functional; settings: MCF7, 48 h; how it was run: as §1
NCI-H322M = assay: Growth inhibition of human NCI-H322M cells after 48 hrs by sulforhodamine B assay; type: functional; how it was run: as §1
NCI-H522 = assay: Growth inhibition of human NCI-H522 cells after 48 hrs by sulforhodamine B assay; type: functional; settings: NCI-H522, 48 h; how it was run: as §1
BT-549 = assay: Growth inhibition of human BT549 cells after 48 hrs by sulforhodamine B assay; type: functional; settings: BT-549, 48 h; how it was run: as §3
UO-31 = assay: Growth inhibition of human UO31 cells after 48 hrs by sulforhodamine B assay; type: functional; settings: UO-31, 48 h; how it was run: as §1
SK-MEL-5 = assay: Growth inhibition of human SK-MEL-5 cells after 48 hrs by sulforhodamine B assay; type: functional; settings: SK-MEL-5, 48 h; how it was run: as §1
MDA-MB-435 = assay: Growth inhibition of human MDA-MB-435 cells after 48 hrs by sulforhodamine B assay; type: functional; settings: MDA-MB-435, 48 h; how it was run: as §1
A-375 [5] = assay: Cell cycle arrest in human A375 cells assessed as accumulation at G0/G1 phase at 2 uM after 24 hrs using propidium iodide staining by flow cytometry; type: functional; how it was run: as §2
UACC-62 = assay: Growth inhibition of human UACC62 cells after 48 hrs by sulforhodamine B assay; type: functional; settings: UACC-62, 48 h; how it was run: as §1
MDA-MB-231 = assay: Growth inhibition of human MDA-MB-231 cells after 48 hrs by sulforhodamine B assay; type: functional; settings: MDA-MB-231, 48 h; how it was run: as §1
ACHN = assay: Growth inhibition of human ACHN cells after 48 hrs by sulforhodamine B assay; type: functional; how it was run: as §3
OVCAR-8 = assay: Growth inhibition of human OVCAR8 cells after 48 hrs by sulforhodamine B assay; type: functional; settings: OVCAR-8, 48 h; how it was run: as §1
HCC 2998 = assay: Growth inhibition of human HCC2998 cells after 48 hrs by sulforhodamine B assay; type: functional; settings: HCC 2998, 48 h; how it was run: as §1
HCT-116 = assay: Growth inhibition of human HCT116 cells after 48 hrs by sulforhodamine B assay; type: functional; settings: HCT-116, 48 h; how it was run: as §1
[6] = Growth inhibition of human […] cells after 48 hrs by sulforhodamine B assay; type: functional; how it was run: as §1
Calf thymus DNA = assay: Binding affinity to calf thymus duplex-form DNA assessed as melting temperature at 1:5 compound/DNA ratio after 18 hrs; type: nucleic-acid assay; settings: Bos taurus
U-251 = assay: Growth inhibition of human U251 cells after 48 hrs by sulforhodamine B assay; type: functional; settings: U-251, 48 h; how it was run: as §1
K562 = assay: Growth inhibition of human K562 cells after 48 hrs by sulforhodamine B assay; type: functional; settings: K562, 48 h; how it was run: as §1
COLO 205 = assay: Growth inhibition of human COLO205 cells after 48 hrs by sulforhodamine B assay; type: functional; settings: COLO 205, 48 h; how it was run: as §3
HCT-15 = assay: Growth inhibition of human HCT15 cells after 48 hrs by sulforhodamine B assay; type: functional; settings: HCT-15, 48 h; how it was run: as §1
LOX IMVI = assay: Growth inhibition of human LOXIMVI cells after 48 hrs by sulforhodamine B assay; type: functional; how it was run: as §1
T47D = assay: Growth inhibition of human T47D cells after 48 hrs by sulforhodamine B assay; type: functional; how it was run: as §1
HOP-92 = assay: Growth inhibition of human HOP92 cells after 48 hrs by sulforhodamine B assay; type: functional; settings: HOP-92, 48 h; how it was run: as §1

Compound: COc1cc2c(cc1OCCCCC(=O)Nc1ccc(-c3nc4ccccc4s3)cc1)N=C[C@@H]1CCCN1C2=O
- GI50 (SF-268): 2040 nM
- GI50 (SNB-75): 1820 nM
- GI50 (OVCAR-5): 3550 nM
- Activity (A-375 [1]): 15.1%
- GI50 (CCRF-CEM): 1200 nM
- GI50 (MOLT-4): 1620 nM
- Activity (A-375 [2]): 5.41%
- GI50 (RXF 393): 1620 nM
- GI50 (UACC-257): 1740 nM
- GI50 (NCI-H460): 1660 nM
- GI50 (SNB-19): 2690 nM
- GI50 (SR): 550 nM
- GI50 (SF-295): 550 nM
- Activity (A-375 [3]): 73.34%
- Activity (A-375 [4]): 6.15%
- GI50 (A498): 1860 nM
- GI50 (SW-620): 1620 nM
- GI50 (HOP-62): 2450 nM
- GI50 (M14): 1550 nM
- GI50 (A549): 3390 nM
- GI50 (OVCAR-4): 2820 nM
- GI50 (KM12): 2950 nM
- GI50 (MCF7): 724 nM
- GI50 (NCI-H322M): 2820 nM
- GI50 (NCI-H522): 977 nM
- GI50 (BT-549): 1120 nM
- GI50 (UO-31): 1660 nM
- GI50 (SK-MEL-5): 1780 nM
- GI50 (MDA-MB-435): 1780 nM
- Activity (A-375 [5]): 88.44%
- GI50 (UACC-62): 1740 nM
- GI50 (MDA-MB-231): 2090 nM
- GI50 (ACHN): 3020 nM
- GI50 (OVCAR-8): 1550 nM
- GI50 (HCC 2998): 1580 nM
- GI50 (HCT-116): 1860 nM
- GI50 [6]: 1450 nM
- ΔTm (Calf thymus DNA): 0.5 °C
- GI50 (U-251): 1910 nM
- GI50 (K562): 1740 nM
- GI50 (COLO 205): 1700 nM
- GI50 (HCT-15): 2820 nM
- GI50 (LOX IMVI): 1550 nM
- GI50 (T47D): 1950 nM
- GI50 (HOP-92): 1740 nM

Compound: COc1cc(-c2nc3ccccc3s2)ccc1OCCCCOc1cc2c(cc1OC)C(=O)N1CCC[C@H]1C=N2
- GI50 (SF-268): 1230 nM
- GI50 (SNB-75): 1230 nM
- GI50 (OVCAR-5): 501 nM
- Activity (A-375 [1]): 20.86%
- GI50 (CCRF-CEM): 339 nM
- GI50 (MOLT-4): 676 nM
- Activity (A-375 [2]): 4.45%
- GI50 (RXF 393): 240 nM
- GI50 (UACC-257): 2190 nM
- GI50 (NCI-H460): 646 nM
- GI50 (SNB-19): 1620 nM
- GI50 (SR): 295 nM
- GI50 (SF-295): 1910 nM
- Activity (A-375 [3]): 69.69%
- Activity (A-375 [4]): 5%
- GI50 (A498): 1620 nM
- GI50 (SW-620): 794 nM
- GI50 (HOP-62): 1410 nM
- GI50 (M14): 1230 nM
- GI50 (A549): 2690 nM
- GI50 (OVCAR-4): 1620 nM
- GI50 (KM12): 1020 nM
- GI50 (MCF7): 407 nM
- GI50 (NCI-H322M): 2570 nM
- GI50 (NCI-H522): 550 nM
- GI50 (BT-549): 282 nM
- GI50 (UO-31): 1230 nM
- GI50 (SK-MEL-5): 407 nM
- GI50 (MDA-MB-435): 1350 nM
- Activity (A-375 [5]): 90.55%
- GI50 (UACC-62): 1120 nM
- GI50 (MDA-MB-231): 525 nM
- GI50 (ACHN): 776 nM
- GI50 (OVCAR-8): 1780 nM
- GI50 (HCC 2998): 646 nM
- GI50 (HCT-116): 525 nM
- GI50 [6]: 309 nM
- ΔTm (Calf thymus DNA): 0.5 °C
- GI50 (U-251): 417 nM
- GI50 (K562): 339 nM
- GI50 (COLO 205): 692 nM
- GI50 (HCT-15): 1320 nM
- GI50 (LOX IMVI): 724 nM
- GI50 (T47D): 257 nM
- GI50 (HOP-92): 263 nM
